Experimental data from ChEMBL document CHEMBL1772983, “Bioactive sesqui- and diterpenoids from the Argentine liverwort Porella chilensis” (2011).
The source made the active and inactive calls. No cut-off for these calls is given here.

Key:
Pseudomonas aeruginosa [1] = assay: Antibacterial activity against Pseudomonas aeruginosa ATCC 27853 assessed as increase in bacterial growth at 50 ug/ml by microplate assay relative to control; type: functional
Outline: (§1)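 Overnight P. aeruginosa ATCC 27853 culture diluted to 10% (v/v) in LB medium. 190 µL of culture plus 10 µL of 1 or 0.1 mg/mL stock in DMSO–water (1:1), giving 50 or 5 µg/mL. 8 replicates; vehicle-only negative control. Incubated 37 °C, 24 h; growth read as OD600. Mean ± SD, Student's t-test, p ≤ 0.05.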

Pseudomonas aeruginosa [2] = assay: Induction of quorum sensing in Pseudomonas aeruginosa ATCC 27853 assessed as N-acylhomoserin lactones production at 50 ug/ml after 24 hrs by measuring beta-galactosidase activity by spectrophotometry
Pseudomonas aeruginosa [3] = assay: Induction of Pseudomonas aeruginosa ATCC 27853 biofilm formation at 0.6 uM after 24 hrs using crystal violet staining by spectrophotometry analysis; type: functional, organism-based
Pseudomonas aeruginosa [4] = assay: Antibacterial activity against Pseudomonas aeruginosa ATCC 27853 assessed as growth inhibition by microplate assay; type: functional, organism-based; outline: as §1
Pseudomonas aeruginosa [5] = assay: Induction of Pseudomonas aeruginosa ATCC 27853 biofilm formation at 50 ug/ml after 24 hrs using crystal violet staining by spectrophotometry analysis relative to control; type: functional
Outline: (§2)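 ATCC 27853 culture diluted to 10% (v/v) in LB and dosed from DMSO–water (1:1) stocks of 1 or 0.1 mg/mL (10 µL into 190 µL), 8 replicates, vehicle control. After 24 h at 37 °C, liquid discarded and wells washed three times with PBS. Stained with 0.1% crystal violet for 20 min, rinsed with water, dye eluted with absolute EtOH, A540 read. Mean ± SD, Student's t-test.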

Pseudomonas aeruginosa [6] = assay: Antibacterial activity against Pseudomonas aeruginosa ATCC 27853 assessed as increase in bacterial growth at 5 to 50 ug/ml by microplate assay; type: functional, organism-based; outline: as §1
Pseudomonas aeruginosa [7] = assay: Inhibition of Pseudomonas aeruginosa ATCC 27853 biofilm formation at 50 ug/ml after 24 hrs using crystal violet staining by spectrophotometry analysis relative to control; settings: ATCC 27853, 24 h
Pseudomonas aeruginosa [8] = assay: Inhibition of Pseudomonas aeruginosa ATCC 27853 biofilm formation at 5 ug/ml after 24 hrs using crystal violet staining by spectrophotometry analysis relative to control; type: functional; outline: as §2
Pseudomonas aeruginosa [9] = assay: Antibacterial activity against Pseudomonas aeruginosa ATCC 27853 assessed as growth inhibition at 5 to 50 ug/ml after 24 hrs by microplate assay; type: functional, organism-based; outline: as §1
Pseudomonas aeruginosa [10] = assay: Inhibition of quorum sensing activity in Pseudomonas aeruginosa ATCC 27853 assessed as N-acylhomoserin lactones production at 5 to 50 ug/ml after 24 hrs by measuring beta-galactosidase activity by spectrophotometry
Pseudomonas aeruginosa [11] = assay: Inhibition of Pseudomonas aeruginosa ATCC 27853 biofilm formation at 5 ug/ml after 24 hrs using crystal violet staining by spectrophotometry analysis; type: functional; settings: ATCC 27853, 24 h; outline: as §2
Pseudomonas aeruginosa [12] = assay: Antibacterial activity against Pseudomonas aeruginosa ATCC 27853 assessed as growth inhibition at 5 ug/ml by microplate assay; type: functional; outline: as §1
Pseudomonas aeruginosa [13] = assay: Antibacterial activity against Pseudomonas aeruginosa ATCC 27853 assessed as growth inhibition at 50 ug/ml by microplate assay relative to control; type: functional; settings: read-out: GI; outline: as §1
Pseudomonas aeruginosa [14] = assay: Inhibition of Pseudomonas aeruginosa ATCC 27853 biofilm formation at 5 to 50 ug/ml after 24 hrs using crystal violet staining by spectrophotometry analysis; type: functional, organism-based; outline: as §2
Pseudomonas aeruginosa [15] = assay: Inhibition of quorum sensing activity in Pseudomonas aeruginosa ATCC 27853 assessed as N-acylhomoserin lactones production at 5 ug/ml after 24 hrs by measuring beta-galactosidase activity by spectrophotometry
Pseudomonas aeruginosa [16] = assay: Inhibition of quorum sensing activity in Pseudomonas aeruginosa ATCC 27853 assessed as N-acylhomoserin lactones production at 5 ug/ml after 24 hrs by measuring beta-galactosidase activity by spectrophotometry relative to control; set-up: scale not given: the % may be the effect or the level left
Pseudomonas aeruginosa [17] = assay: Inhibition of Pseudomonas aeruginosa ATCC 27853 biofilm formation at 16.4 uM after 24 hrs using crystal violet staining by spectrophotometry analysis relative to control; type: functional; settings: ATCC 27853, 24 h; outline: as §2
Pseudomonas aeruginosa [18] = assay: Antibacterial activity against Pseudomonas aeruginosa ATCC 27853 assessed as growth inhibition at 5 ug/ml after 24 hrs by microplate assay relative to control; type: functional; settings: ATCC 27853, 24 h, read-out: GI; outline: as §1
Pseudomonas aeruginosa [19] = assay: Inhibition of quorum sensing activity in Pseudomonas aeruginosa ATCC 27853 assessed as N-acylhomoserin lactones production at 16.4 uM after 24 hrs by measuring beta-galactosidase activity by spectrophotometry; set-up: scale not given: the % may be the effect or the level left

| SMILES | inhibition (Pseudomonas aeruginosa [10]) | biofilm induction (Pseudomonas aeruginosa [3]) | Activity (Pseudomonas aeruginosa [6]) | growth inhibition (GI) (Pseudomonas aeruginosa [9]) | inhibition (Pseudomonas aeruginosa [14]) | other results |
| --- | --- | --- | --- | --- | --- | --- |
| CC1=CC(=O)[C@@H]2[C@@H](C)CC[C@H]3[C@@H](C(C)C)CC[C@]3(C)C[C@@]12O |  | inactive |  |  |  | Activity (Pseudomonas aeruginosa [1]): 15%; Activity (Pseudomonas aeruginosa [2]): Active; growth inhibition (GI) (Pseudomonas aeruginosa [4]): Dose-dependent effect; Activity (Pseudomonas aeruginosa [5]): 95% |
| CC(=O)OC[C@@]12Cc3occc3C(=O)[C@]1(C)CC[C@H]2C [NORPINGUISONE ACETATE] |  | inactive | Active |  |  | inhibition at 50 µg/mL (Pseudomonas aeruginosa [7]): 27%; inhibition at 5 µg/mL (Pseudomonas aeruginosa [8]; ATCC 27853, 24 h): 20% |
| COC(=O)[C@@]12Cc3occc3C(=O)[C@]1(C)CC[C@H]2C | inactive | inactive | Active | inactive |  |  |
| O=C(O)c1cn(C2CC2)c2cc(N3CCNCC3)c(F)cc2c1=O [CIPROFLOXACIN] |  |  |  |  |  | inhibition at 5 µg/mL (Pseudomonas aeruginosa [11]): 51%; inhibition of growth at 5 µg/mL (Pseudomonas aeruginosa [12]; read-out: GI): 73% |
| CC(C)[C@H]1CC[C@]2(C)CC3=C(C(=O)C[C@@]3(C)O)[C@@H](C)CC[C@@H]12 |  | inactive |  |  |  | Activity (Pseudomonas aeruginosa [2]): Active; Activity (Pseudomonas aeruginosa [5]): 93% |
| CC1=C2C[C@@]3(C)CC[C@H](C(C)C)[C@@H]3CC[C@H](C)[C@]2(O)CC1=O [FUSICOAURITONE] |  | inactive |  |  |  | Activity (Pseudomonas aeruginosa [2]): Active; inhibition of growth at 50 µg/mL (Pseudomonas aeruginosa [13]): 25%; growth inhibition (GI) (Pseudomonas aeruginosa [4]): Dose-dependent effect; Activity (Pseudomonas aeruginosa [5]): 105% |
| CC[C@H]1OC(=O)[C@H](C)[C@@H](O[C@H]2C[C@@](C)(OC)[C@@H](O)[C@H](C)O2)[C@H](C)[C@@H](O[C@@H]2O[C@H](C)C[C@H](N(C)C)[C@H]2O)[C@](C)(O)C[C@@H](C)CN(C)[C@H](C)[C@@H](O)[C@]1(C)O |  |  |  |  |  | growth inhibition (GI) (Pseudomonas aeruginosa [12]): inactive; inhibition (Pseudomonas aeruginosa [15]): 76%; Activity (Pseudomonas aeruginosa [16]): 76% |
| C[C@@H]1CC[C@@]2(C)C(=O)c3ccoc3C[C@@]12C | Active | inactive | Active | Active | Active |  |

The next lines start with results.

| inhibition (Pseudomonas aeruginosa [10]) | SMILES | biofilm induction (Pseudomonas aeruginosa [3]) | Activity (Pseudomonas aeruginosa [6]) | growth inhibition (GI) (Pseudomonas aeruginosa [9]) | inhibition (Pseudomonas aeruginosa [14]) | other results |
| --- | --- | --- | --- | --- | --- | --- |
| Active | C=CC1(O)CC[C@@]2(C)[C@H](C)CC[C@@]2(C)[C@@H]1C (stereo not given in full) | inactive | Active | Active | Active |  |
| Active | CC(C)[C@H]1CC[C@]2(C)C[C@]3(O)C(=CC(=O)[C@H]3C)[C@@H](C)CC[C@@H]12 [ANADENSIN] | inactive |  | Active | Active | inhibition at 16.4 µM (Pseudomonas aeruginosa [17]): 47%; inhibition of growth at 50 µg/mL (Pseudomonas aeruginosa [13]): 16%; growth inhibition (GI) (Pseudomonas aeruginosa [4]): Dose-dependent effect |
| 80% | CC1(C)[C@@H]2[C@@H]3[C@H](CC[C@@]3(C)O)[C@@](C)(O)CC[C@@H]21 | inactive |  |  | Active | inhibition at 16.4 µM (Pseudomonas aeruginosa [17]): 37%; inhibition of growth at 5 µg/mL (Pseudomonas aeruginosa [18]): 24% |
| 33% | C=C1CC[C@H]2[C@@H]([C@@H]3[C@@H]1CC[C@@]3(C)O)C2(C)C | inactive |  |  | Active | Activity (Pseudomonas aeruginosa [19]): 33%; growth inhibition (GI) (Pseudomonas aeruginosa [12]): Active; inhibition at 16.4 µM (Pseudomonas aeruginosa [17]): 41%; inhibition (Pseudomonas aeruginosa [8]): Active |
